Assay outcomes deposited in PubChem by Johns Hopkins Ion Channel Center.
RGS4 inh – RGS4 inhibitors, primary screen, cell-based, HEK293 M3R inducible RGS4, calcium flux; B-score at 10 µM; AID 463165, 2010; 310,000 compounds, 0.45% hits; Fluo-4 calcium flux; active compounds read high; triggered by carbachol at its EC20; Regulator of G-protein signaling 4 (Homo sapiens), P49798;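 active = B-score, a plate-corrected calcium signal, over three deviations above library mean, with baseline fluorescence within five deviations of library mean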;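 also: RGS4 expression induced by doxycycline in cells with stable M3 receptor; B-score is computed from the integrated fluorescence ratio over baseline after carbachol; higher B-score means a larger calcium signal and so more RGS4 inhibition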
Target sequence (P49798 whole entry, looked up): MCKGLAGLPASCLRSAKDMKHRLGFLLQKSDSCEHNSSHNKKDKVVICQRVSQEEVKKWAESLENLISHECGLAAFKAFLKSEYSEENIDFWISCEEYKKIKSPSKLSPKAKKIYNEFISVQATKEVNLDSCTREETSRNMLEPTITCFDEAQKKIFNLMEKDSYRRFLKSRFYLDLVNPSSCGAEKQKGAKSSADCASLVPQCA
RGS4 act – RGS4 potentiators or activators, primary screen, cell-based, HEK293 M3R inducible RGS4, calcium flux; B-score at 10 µM; 310,000 compounds, 0.92% hits; AID 463111, 2010; carbachol calcium flux Fluo4; active compounds read low;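 active = B-score of the integrated calcium signal more than 4 SD below the library mean, with starting fluorescence not abnormally high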;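 also: negative B-score means reduced calcium response which marks RGS4 activation or potentiation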
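Test system: HEK293 cells with stable M3R and inducible RGS4; also added: carbachol at ECmax as muscarinic agonist stimulus; schedule: dye loading 30 min 37 °C, buffer rest 30 min RT; technique: kinetic calcium fluorescence imaging with Fluo4-AM dye, 2 µM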
MrgX1 PAM – positive allosteric modulators of MrgX1, primary screen, HEK293 cells, Fluo-4 calcium flux | Mas-related G-protein coupled receptor member X1 (Homo sapiens), Q96LB2 | FDSS; active compounds read high | B-score at 10 µM | 310,000 compounds, 0.63% hits | AID 588675, 2011;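 active = plate-corrected calcium response at least 3 library SD above typical, normal starting fluorescence, not activating the receptor alone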;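 also: compound read alongside a low EC10 to EC30 dose of BAM8-22 agonist; peak minus trough fluorescence over baseline measured at the second addition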
Target sequence (Q96LB2 whole entry, looked up): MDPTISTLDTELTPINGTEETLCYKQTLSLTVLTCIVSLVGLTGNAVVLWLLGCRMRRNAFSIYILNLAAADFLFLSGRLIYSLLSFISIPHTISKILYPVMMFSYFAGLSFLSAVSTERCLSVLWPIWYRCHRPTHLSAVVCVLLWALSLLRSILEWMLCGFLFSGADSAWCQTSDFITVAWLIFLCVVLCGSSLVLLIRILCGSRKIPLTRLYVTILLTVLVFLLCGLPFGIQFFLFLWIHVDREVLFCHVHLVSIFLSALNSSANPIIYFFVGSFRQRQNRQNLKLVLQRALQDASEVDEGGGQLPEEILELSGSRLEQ
MrgX1 antagonist – antagonists of human MrgX1 receptor, primary screen, HEK293 cells, Fluo-4 calcium flux; 310,000 compounds, 1.3% hits; BAM8-22 antagonism; active compounds read low; B-score at 10 µM; Mas-related G-protein coupled receptor member X1 (Homo sapiens), Q96LB2;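 active = calcium-response B-score plate-corrected more than 3 library SD below zero, starting fluorescence within 5 deviations, no agonist response on first addition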;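 also: peak minus trough fluorescence over baseline after final BAM8-22 challenge near maximal dose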
MrgX1 ag – agonists of human MrgX1 receptor, primary screen, HEK293 cells, Fluo-4 calcium flux. 310,000 compounds, 0.44% hits. Fluo-4 calcium fluorescence, agonist mode; active compounds read high. B-score at 10 µM;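 active = calcium response B-score plate-corrected fluorescence ratio at least 3 library SD, with starting fluorescence B-score inside 5 SD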
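Test system: HEK293 cells stably expressing human MrgX1 receptor; Input: fifteen thousand cells per well; Dosing: compound delivered in addition one of three; Schedule: overnight seeding, then 1 h dark dye loading; Technique: Fluo-4 NW calcium fluorescence; Measure: B-scored fluorescence response ratio; Controls: positive and negative controls per plate.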
Large screens that a line does not name were inactive. Most compounds without a hit are left out; they make up all but 3.5% or so of the library.

O=C(O)CSCC(=O)N(Cc1ccccc1)c1nc(-c2ccccc2)c(-c2ccccc2)s1	MrgX1 antagonist -4.7
COc1ccc(C(=O)C(CCCCC(CN(C)C)C(=O)c2ccc(OC)cc2)CN(C)C)cc1 (stereo unspecified)	none
CCC(C)(C)NC(=O)/C=C/c1cnc2ccccc2n1	MrgX1 antagonist -4.7
O=C(NCc1cccc(Cl)c1)c1cc(=O)[nH]c2ccccc12	none
CC(C(=O)NCc1ccco1)c1ccc([N+](=O)[O-])cc1 (stereo unspecified)	MrgX1 antagonist -4.52
COc1ccc(N=c2ssnc2Cl)cc1	MrgX1 ag 27.4
CCOC(=O)C1CCCN(CCC(=O)Nc2ccc(Br)c(C)c2)C1 (stereo unspecified)	none
CC(=O)C1=C(C)Nc2ncnn2C1c1ccc(O)cc1 (stereo unspecified)	none
O=C1NN(c2ccc(F)cc2)C(=O)/C1=C\c1cnn(-c2ccccc2)c1	none
CCCc1cc(=O)oc2cc(C)cc(O)c12	MrgX1 ag 35
COc1nc(N(c2ccccc2)c2ccccc2)nc(-n2ccnc2)n1	MrgX1 PAM 12
COc1ccccc1/C=C/C(=O)NNC(=O)c1cccs1	none
Cc1ccc(S(=O)(=O)NCC(=O)N(CCc2ccccc2)CC(=O)NCc2ccco2)cc1	none (no result: MrgX1 PAM, MrgX1 antagonist, MrgX1 ag)
COCCNC(=O)c1cccc(OC2CCN(C(C)COc3ccccc3)CC2)c1 (stereo unspecified)	MrgX1 ag 31.8
O=C(O)CCS(=O)(=O)c1nc(-c2cccs2)cc(C(F)(F)F)n1	none
O=C(Nc1ncc2c(n1)-c1ccccc1CC2)c1cccc(Cl)c1	none
N/C(=N\OC(=O)Oc1ccccc1)c1ccc(Cl)cc1	RGS4 act -9.5
CC(C)CCNC(=O)CSc1nnc(-c2ccc(S(=O)(=O)N3CCCC3)cc2)n1C	MrgX1 antagonist -5.4
CCN1/C(=C/c2cc[n+](C)cc2)C=Cc2cc(C)ccc21	MrgX1 antagonist -7 (no result: RGS4 inh, RGS4 act)
O=Cc1ccc(OC(=O)CCCCC(=O)Oc2ccc(C=O)cc2)cc1	none
O=[N+]([O-])c1ccccc1/C=N\N1CCN(c2ccccc2)CC1	MrgX1 PAM 6.9
COc1ccc(OC)c(C2C3CN(C(C)C)CC=C3C(C#N)=C(N)C2(C#N)C#N)c1 (stereo unspecified)	MrgX1 ag 27
CCN(C(=O)CSc1nnc(Nc2ccccc2)s1)C1CCS(=O)(=O)C1 (stereo unspecified)	none
O=C(N/N=C/c1cn(-c2ccccc2)nc1-c1cccs1)c1ccc(Cl)cc1	RGS4 act -7
Cc1cccc(NS(=O)(=O)c2ccc(C)c(C(=O)OCC(=O)Nc3cc(C)on3)c2)c1	none
O=C(/C=C/c1cccc([N+](=O)[O-])c1)c1ccco1	MrgX1 ag 56
CCN1CCN(C(CNS(=O)(=O)c2ccccc2)c2cccnc2)CC1 (stereo unspecified)	none
CC(OC(=O)COc1ccc(C#N)cc1)C(=O)Nc1ccc(Cl)cn1 (stereo unspecified)	none
O=C(NCCc1cccc(F)c1)C1CCN(S(=O)(=O)c2ccccc2)CC1	none
COc1ccc(C(=O)O)cc1NC(=S)NC(=O)C(c1ccccc1)c1ccccc1	none
COc1cc2nc(Nc3cccc(F)c3)nc(N)c2cc1OC	RGS4 act -7.05
O=C(c1cccc(C(F)(F)F)c1)c1c[nH]c(C(=O)NCC2CCCO2)c1 (stereo unspecified)	none
C[N+]1(CC(=O)OC2CCCCCCCCCCC2)CCCC1	RGS4 act -7.23
CCCCNC(=S)N(C)/N=C/c1sc(N2CCCCC2)nc1-c1cccs1	MrgX1 antagonist -8.7
Cc1ccnc(NCc2ccc(Cl)cc2)c1	none
COc1cccc(/C=C/C(=O)c2cccc([N+](=O)[O-])c2)c1	MrgX1 ag 38
COc1ccc(CCNC(=O)CN(c2cc([N+](=O)[O-])ccc2OC)S(C)(=O)=O)cc1	MrgX1 antagonist -5.1
Cc1cc(/C=C2/SC(=S)N(c3cccc(C(F)(F)F)c3)C2=O)c(C)n1-c1cccnc1	MrgX1 PAM 16
CC1Nc2ncnc(N3CCc4ccccc4C3)c2N(Cc2ccc(Cl)cc2)C1=O (stereo unspecified)	none
COc1cc(/C=C2/C(=N)N3N=C(CC(=O)N4CCOCC4)SC3=NC2=O)ccc1OCc1ccc(F)cc1	MrgX1 PAM 16
Cc1ccccc1C(=O)OC1CCN(C)CC1	none
COCCCNC(=O)N1c2ccccc2Sc2ccccc21	none
CCc1ccc2oc(C(=O)NCC(c3ccc(OC)cc3)N3CCCCC3)c(C)c2c1 (stereo unspecified)	RGS4 act -8.13
C=C(C)CCOC(=O)C(CC(=O)O)NCc1ccco1 (stereo unspecified)	none
CN1C(=O)C(O)(CC(=O)c2ccc(F)cc2)c2cc(Br)ccc21 (stereo unspecified)	MrgX1 antagonist -5.06
OCc1ccccc1SSc1ccccc1CO	MrgX1 ag 41
COC(=O)[C@@]1(Cc2ccc(F)cc2)[C@H]2c3cc(C(=O)N(C)C)n(CCc4ccc(OC)c(Br)c4)c3C[C@H]2CN1C(=O)c1ccccc1	RGS4 act -7.2
C=CCn1c(=O)c(C(=O)NCc2ccccc2)c(O)c2ccccc21	RGS4 act -7.08
O=C(/C=C/c1ccco1)OCC1CCCN2CCCCC12 (stereo unspecified)	RGS4 act -7
O=C(CNS(=O)(=O)c1ccccc1)NCC(=O)OCc1ccc(Cl)cc1	none
O=C(NCCO)c1ccc2nc(-c3ccco3)c(-c3ccco3)nc2c1	none
Cc1cccc(N2CCN(C(=O)c3ccc(CS(=O)Cc4cccc(Cl)c4)o3)CC2)c1C (stereo unspecified)	RGS4 act -10
O=[N+]([O-])c1ccccc1/C=N/N1CCN(c2ccc(Cl)cc2)CC1	none
CCN(CC)S(=O)(=O)c1ccc(Nc2nc3ccccc3n3nnnc23)cc1	MrgX1 PAM 14, MrgX1 antagonist -6.8
Cc1ccoc1C(=O)N1CCCCC1C(=O)O (stereo unspecified)	none
C=CCn1c(=O)/c(=C/c2ccc(Cl)cc2)s/c1=C(/C#N)c1nnc2n1CCCCC2	none
CCOC(=O)c1c(C)[nH]c(C)c1C(=O)CSc1nc2ccccc2c(=O)n1-c1ccc(C)cc1	RGS4 act -7.24
CC1=[N+](C)N(c2ccccc2)C(=O)C1N=Cc1ccccc1Cl (stereo unspecified)	none
COC(=O)c1cccc(Nc2nc(-c3ccncc3)nc3ccccc23)c1	none
